Experimental data: ChEMBL document CHEMBL4354861, “Re-Evaluating the Mechanism of Action of α,β-Unsaturated Carbonyl DUB Inhibitors b-AP15 and VLX1570: A Paradigmatic Example of Unspecific Protein Cross-linking with Michael Acceptor Motif-Containing Drugs” (J Med Chem, 2020)
Calls of active or inactive are those of the source. The calls are words filed in the database; no cut-off is given here.

Columns and labels:
[1] = target: Ubiquitin carboxyl-terminal hydrolase 7 (Homo sapiens) (UniProt Q93009); experiment: Inhibition of N-terminal His6-tagged full length recombinant human USP7 assessed as reduction in cleavage of luminescent substrate Ub-AML at 100 uM
Chain of Ubiquitin carboxyl-terminal hydrolase 7 (Homo sapiens) (Q93009 whole entry, looked up): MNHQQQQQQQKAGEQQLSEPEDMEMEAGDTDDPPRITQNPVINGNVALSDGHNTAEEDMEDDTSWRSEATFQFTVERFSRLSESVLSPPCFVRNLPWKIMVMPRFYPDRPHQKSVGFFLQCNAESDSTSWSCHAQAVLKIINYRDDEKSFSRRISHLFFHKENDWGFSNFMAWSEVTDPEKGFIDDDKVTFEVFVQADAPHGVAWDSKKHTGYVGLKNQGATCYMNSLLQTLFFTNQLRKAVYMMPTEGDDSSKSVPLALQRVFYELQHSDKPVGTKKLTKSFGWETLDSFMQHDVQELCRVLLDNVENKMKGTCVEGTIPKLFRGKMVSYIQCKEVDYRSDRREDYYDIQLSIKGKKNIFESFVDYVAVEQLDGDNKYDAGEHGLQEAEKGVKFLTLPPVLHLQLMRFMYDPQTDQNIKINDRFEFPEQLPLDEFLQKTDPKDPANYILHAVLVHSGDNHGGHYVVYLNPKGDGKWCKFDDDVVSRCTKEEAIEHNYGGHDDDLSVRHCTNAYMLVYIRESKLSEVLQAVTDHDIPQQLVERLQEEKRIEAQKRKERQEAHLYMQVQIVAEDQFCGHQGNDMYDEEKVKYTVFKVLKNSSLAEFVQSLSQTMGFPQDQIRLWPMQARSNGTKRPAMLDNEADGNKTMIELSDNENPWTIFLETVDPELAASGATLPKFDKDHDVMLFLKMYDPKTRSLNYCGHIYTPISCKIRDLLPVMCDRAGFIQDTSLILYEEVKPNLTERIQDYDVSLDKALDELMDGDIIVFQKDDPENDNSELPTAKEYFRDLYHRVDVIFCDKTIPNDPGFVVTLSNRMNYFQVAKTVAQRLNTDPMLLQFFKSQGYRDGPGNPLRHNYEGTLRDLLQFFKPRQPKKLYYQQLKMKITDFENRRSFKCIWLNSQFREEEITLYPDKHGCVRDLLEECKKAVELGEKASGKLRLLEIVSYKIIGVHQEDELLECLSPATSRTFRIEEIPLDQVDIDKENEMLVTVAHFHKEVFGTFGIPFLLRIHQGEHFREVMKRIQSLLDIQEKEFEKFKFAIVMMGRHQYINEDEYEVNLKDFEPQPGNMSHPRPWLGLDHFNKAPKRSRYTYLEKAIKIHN
Outline: (§1)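 Purified recombinant DUBs assayed with Ub-AML as luminescent substrate, using the Glo reagent protocol and read on a microplate luminometer.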

[2] = target: Ubiquitin carboxyl-terminal hydrolase isozyme L1 (Homo sapiens) (UniProt P09936); experiment: Inhibition of human recombinant UCHL1 assessed as reduction in cleavage of luminescent substrate Ub-AML at 100 uM; outline: as §1
Chain of Ubiquitin carboxyl-terminal hydrolase isozyme L1 (Homo sapiens) (P09936 whole entry, looked up): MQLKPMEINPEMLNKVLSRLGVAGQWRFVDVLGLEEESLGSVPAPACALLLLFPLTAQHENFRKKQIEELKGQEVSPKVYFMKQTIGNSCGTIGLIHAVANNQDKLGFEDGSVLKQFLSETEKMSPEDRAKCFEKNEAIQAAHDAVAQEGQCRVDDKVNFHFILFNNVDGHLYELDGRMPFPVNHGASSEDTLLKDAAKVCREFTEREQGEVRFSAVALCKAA

HeLa [3] = experiment: Inhibition of deubiquitinase in human HeLa cell extracts assessed as decrease in global DUB activity at 10 uM using luminescent substrate Ub-AML; type: cell-free
Outline: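 HeLa crude extracts used as the DUB source, prepared as for the ABP assays. Global DUB activity read by luminescence with Ub-AML substrate, using the Glo reagent protocol.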

[4] = target: T1, Ubiquitin carboxyl-terminal hydrolase isozyme L5 (Homo sapiens) (UniProt Q9Y5K5); experiment: Inhibition of UCH-37 in intact human HeLa cells assessed as induction of formation of high molecular weight complexes with USP14 at 10 uM incubated for 2 hrs in presence of dithiothreitol by immunoblot analysis; type: cell-based
T1 sequence (whole entry): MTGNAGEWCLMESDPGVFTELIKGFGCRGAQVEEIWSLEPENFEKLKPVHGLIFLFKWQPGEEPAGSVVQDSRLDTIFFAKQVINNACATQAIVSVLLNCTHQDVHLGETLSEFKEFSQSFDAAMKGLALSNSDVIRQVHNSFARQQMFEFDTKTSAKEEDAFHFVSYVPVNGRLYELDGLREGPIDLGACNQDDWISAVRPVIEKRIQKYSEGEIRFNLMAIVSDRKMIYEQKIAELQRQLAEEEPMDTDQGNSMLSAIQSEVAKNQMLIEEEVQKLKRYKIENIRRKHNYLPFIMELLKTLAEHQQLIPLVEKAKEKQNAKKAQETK
Outline: (§2)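 Intact HeLa cells (DMEM, 10% FBS, about 80% confluent) treated 2 h with vehicle or 10 μM compound, with or without 10 mM DTT or 10 mM GSH. Cells washed in cold PBS and lysed in RIPA with protease and phosphatase inhibitors. High-MW species detected by SDS-PAGE immunoblot; shorter exposures served as loading control.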

KMS-11 = experiment: Cytotoxicity in human KMS11 cells assessed as reduction in cell viability at 1 to 10 uM incubated for 16 hrs in presence of GSH by Alamar blue assay; type: functional, cell-based
Outline: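 KMS11 seeded at 80,000/well, treated with 1 or 10 µM compound with or without 1 mM GSH for 16 h, 6 biological replicates. Alamar blue fluorescence read at 560/590 nm, normalised to DMSO control.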

[5] = target: Ubiquitin carboxyl-terminal hydrolase 14 (Homo sapiens) (UniProt P54578); experiment: Inhibition of USP14 in intact human HeLa cells assessed as induction of formation of high molecular weight complexes with USP14 at 10 uM incubated for 2 hrs by immunoblot analysis; type: cell-based; outline: as §2
Chain of Ubiquitin carboxyl-terminal hydrolase 14 (Homo sapiens) (P54578 whole entry): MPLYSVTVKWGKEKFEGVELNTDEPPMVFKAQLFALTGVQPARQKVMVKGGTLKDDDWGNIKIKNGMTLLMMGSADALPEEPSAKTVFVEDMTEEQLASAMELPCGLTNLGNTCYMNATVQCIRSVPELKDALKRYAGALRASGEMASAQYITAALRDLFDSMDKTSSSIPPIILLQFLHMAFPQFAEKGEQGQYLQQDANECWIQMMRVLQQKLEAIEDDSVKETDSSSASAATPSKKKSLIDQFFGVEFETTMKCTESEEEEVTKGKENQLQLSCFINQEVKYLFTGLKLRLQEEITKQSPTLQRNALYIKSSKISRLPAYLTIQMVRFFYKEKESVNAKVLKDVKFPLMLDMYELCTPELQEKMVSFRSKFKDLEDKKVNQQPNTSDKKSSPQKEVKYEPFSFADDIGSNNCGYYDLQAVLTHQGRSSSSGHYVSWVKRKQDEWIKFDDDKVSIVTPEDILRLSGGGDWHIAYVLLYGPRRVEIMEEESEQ

HeLa [6] = experiment: Inhibition of deubiquitinase in human HeLa cell extracts assessed as increase in high molecular weight protein complexes at 10 uM incubated for 2 hrs in presence of GSH by SDS-PAGE and Coomassie Blue staining based method; type: cell-free
[7] = target: Ubiquitin carboxyl-terminal hydrolase 2 (Homo sapiens) (UniProt O75604); experiment: Inhibition of N-terminal His6-tagged […] recombinant human USP2 catalytic domain assessed as reduction in cleavage of luminescent substrate Ub-AML at 100 uM; outline: as §1
Chain of Ubiquitin carboxyl-terminal hydrolase 2 (Homo sapiens) (O75604 whole entry, the tested form may be a part): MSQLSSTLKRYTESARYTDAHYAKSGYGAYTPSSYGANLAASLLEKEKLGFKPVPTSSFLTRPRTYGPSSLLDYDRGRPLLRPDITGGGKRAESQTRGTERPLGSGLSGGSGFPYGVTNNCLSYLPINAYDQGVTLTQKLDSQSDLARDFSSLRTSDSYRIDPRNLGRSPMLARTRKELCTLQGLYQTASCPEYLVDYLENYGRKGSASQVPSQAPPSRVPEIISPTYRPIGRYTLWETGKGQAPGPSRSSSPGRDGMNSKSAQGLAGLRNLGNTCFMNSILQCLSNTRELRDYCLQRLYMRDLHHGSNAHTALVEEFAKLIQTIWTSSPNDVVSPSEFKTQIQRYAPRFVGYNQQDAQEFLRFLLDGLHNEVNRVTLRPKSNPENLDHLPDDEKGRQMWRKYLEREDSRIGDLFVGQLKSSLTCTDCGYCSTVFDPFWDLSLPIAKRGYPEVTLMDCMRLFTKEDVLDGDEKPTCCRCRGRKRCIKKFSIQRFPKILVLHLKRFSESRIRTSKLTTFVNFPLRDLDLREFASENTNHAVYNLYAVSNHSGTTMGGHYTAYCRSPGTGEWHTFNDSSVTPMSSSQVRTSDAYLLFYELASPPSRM

SiHa = experiment: Cytotoxicity in human SiHa cells assessed as reduction in cell viability incubated for 72 hrs Cell-titer Glo reagent based assay; type: functional
Outline: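 Tumor lines grown at 37 °C, 5% CO2 with 10% FBS (DMEM for HeLa and SiHa; RPMI for HCT116) and exposed to compound for 72 h. Viability read by CellTiter Glo luminescence; IC50 derived from n=6.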

HeLa [8] = experiment: Inhibition of deubiquitinase in human HeLa cell extracts assessed as induction of accumulation of high molecular weight mTOR proteins at 10 uM incubated for 2 hrs by immunoblot analysis; type: cell-free
[9] = target: T2, Ubiquitin carboxyl-terminal hydrolase 28 (Homo sapiens) (UniProt Q96RU2); experiment: Inhibition of USP28 in human HeLa cell extracts assessed as inhibition of HA-Ub-C2Br probe labeling at 1 to 100 uM incubated for 30 mins by immunoblot analysis; type: cell-free
T2 sequence (whole entry): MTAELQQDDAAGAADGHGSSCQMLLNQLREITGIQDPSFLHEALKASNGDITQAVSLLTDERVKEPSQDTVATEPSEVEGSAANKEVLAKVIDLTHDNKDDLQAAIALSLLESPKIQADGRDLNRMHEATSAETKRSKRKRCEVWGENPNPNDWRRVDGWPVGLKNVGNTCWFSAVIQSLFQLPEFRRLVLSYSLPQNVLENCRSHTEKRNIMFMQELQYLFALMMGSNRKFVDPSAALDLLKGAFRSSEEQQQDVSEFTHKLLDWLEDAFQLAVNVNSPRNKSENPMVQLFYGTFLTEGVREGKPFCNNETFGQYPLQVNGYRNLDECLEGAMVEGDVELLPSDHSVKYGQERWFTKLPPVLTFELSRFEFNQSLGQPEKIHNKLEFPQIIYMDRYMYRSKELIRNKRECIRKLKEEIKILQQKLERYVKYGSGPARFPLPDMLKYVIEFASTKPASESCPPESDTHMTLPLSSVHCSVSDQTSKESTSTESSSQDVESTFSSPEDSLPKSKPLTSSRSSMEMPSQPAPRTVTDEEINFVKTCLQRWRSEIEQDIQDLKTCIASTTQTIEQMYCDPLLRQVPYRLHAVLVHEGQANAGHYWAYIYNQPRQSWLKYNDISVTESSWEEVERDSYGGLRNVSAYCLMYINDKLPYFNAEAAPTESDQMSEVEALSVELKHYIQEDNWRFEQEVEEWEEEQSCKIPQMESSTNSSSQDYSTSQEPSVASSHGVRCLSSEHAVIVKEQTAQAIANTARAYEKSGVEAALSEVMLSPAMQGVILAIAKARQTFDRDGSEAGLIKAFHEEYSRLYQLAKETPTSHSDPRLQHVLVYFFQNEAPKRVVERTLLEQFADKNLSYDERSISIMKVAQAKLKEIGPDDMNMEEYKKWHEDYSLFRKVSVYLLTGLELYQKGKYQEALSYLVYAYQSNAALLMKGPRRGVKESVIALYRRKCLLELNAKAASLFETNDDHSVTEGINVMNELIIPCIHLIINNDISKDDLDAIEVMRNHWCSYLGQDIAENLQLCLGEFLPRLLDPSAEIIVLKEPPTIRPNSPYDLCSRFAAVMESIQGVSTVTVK

HUVEC = experiment: Cytotoxicity in human HUVEC cells assessed as reduction in cell viability incubated for 72 hrs Cell-titer Glo reagent based assay
Outline: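 Endothelial HUVECs (EGM-2, 10% FBS) exposed to compound for 72 h, n=6. Viability read as CellTiter Glo luminescence and IC50 derived.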

Ataxin-3 (Homo sapiens) = Ataxin-3 (Homo sapiens) (UniProt P54252); experiment: Inhibition of human recombinant Ataxin-3 assessed as reduction in cleavage of luminescent substrate Ub-AML at 100 uM; outline: as §1
Chain of Ataxin-3 (Homo sapiens) (P54252 whole entry): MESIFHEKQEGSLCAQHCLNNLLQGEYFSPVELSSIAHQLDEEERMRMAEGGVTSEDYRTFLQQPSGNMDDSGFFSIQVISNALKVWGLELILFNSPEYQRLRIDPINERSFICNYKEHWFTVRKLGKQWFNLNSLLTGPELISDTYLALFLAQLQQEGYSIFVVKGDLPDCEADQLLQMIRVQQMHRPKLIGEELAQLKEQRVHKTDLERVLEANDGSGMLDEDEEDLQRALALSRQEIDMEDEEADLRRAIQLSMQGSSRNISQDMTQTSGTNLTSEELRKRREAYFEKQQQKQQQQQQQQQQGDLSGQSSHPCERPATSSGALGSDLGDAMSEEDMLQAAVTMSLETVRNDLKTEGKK

SMILES: C=CC(=O)N1C/C(=C\c2ccc([N+](=O)[O-])cc2)C(=O)/C(=C/c2ccc([N+](=O)[O-])cc2)C1
- inhibition [1]: Active
- inhibition [2]: Active
- inhibition (HeLa [3]): Active
- inhibition [4]: inactive
- Activity (KMS-11): inactive
- inhibition [5]: Active
- inhibition (HeLa [6]): inactive
- inhibition [7]: Active
- Activity (SiHa): Active
- inhibition (HeLa [8]): Active
- inhibition [9]: Active
- Activity (HUVEC): Toxic
- inhibition (Ataxin-3 (Homo sapiens)): Active
